Results on 16 compounds are retold here after ChEMBL document CHEMBL1133478, “Discovery of potent cyclic pseudopeptide human tachykinin NK-2 receptor antagonists” (J Med Chem, 2000).

Bridge positions count the residues as written; N and C are the ends. Square brackets hold non-standard residues; d marks the D form. Peptide text beside a SMILES is read from it. * marks the point of attachment. NH(β-GlcNAc) = CC(=O)N[C@@H]1[C@@H](O)[C@H](O)[C@@H](CO)O[C@H]1N*; Dap = NC[C@H](N)C(=O)O

The target in one assay is T1, Substance-K receptor (Homo sapiens, UniProt P21452).
T1 sequence (P21452 whole entry): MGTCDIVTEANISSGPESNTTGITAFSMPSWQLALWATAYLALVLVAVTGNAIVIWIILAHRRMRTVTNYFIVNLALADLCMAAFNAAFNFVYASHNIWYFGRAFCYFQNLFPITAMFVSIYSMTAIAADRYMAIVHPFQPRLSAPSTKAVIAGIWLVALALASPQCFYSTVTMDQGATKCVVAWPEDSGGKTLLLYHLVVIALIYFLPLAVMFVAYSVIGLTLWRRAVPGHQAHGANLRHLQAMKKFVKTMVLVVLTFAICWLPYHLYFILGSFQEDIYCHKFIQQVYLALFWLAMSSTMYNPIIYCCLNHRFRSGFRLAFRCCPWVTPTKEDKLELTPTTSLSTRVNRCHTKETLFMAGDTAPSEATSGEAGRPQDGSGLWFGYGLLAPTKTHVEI
The assay is described as follows: Binding affinity towards Tachykinin receptor 2. In outline: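 Competition binding at human NK-2 receptor expressed in CHO cells, radioligand [125I]NKA. pKi computed with EBDA then LIGAND; mean of 2–6 experiments, each run in duplicate.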

Assay [1] relates to Substance-K receptor (Oryctolagus cuniculus). The assay is described as follows: In Vitro evaluation for the functional activity towards Tachykinin receptor 2.
Assay [2] concerns the target Substance-P receptor (Cavia porcellus) (UniProt P30547).
Assay [3] concerns the target T2, Neuromedin-K receptor (Cavia porcellus) (UniProt P30098).
T2 sequence (whole entry): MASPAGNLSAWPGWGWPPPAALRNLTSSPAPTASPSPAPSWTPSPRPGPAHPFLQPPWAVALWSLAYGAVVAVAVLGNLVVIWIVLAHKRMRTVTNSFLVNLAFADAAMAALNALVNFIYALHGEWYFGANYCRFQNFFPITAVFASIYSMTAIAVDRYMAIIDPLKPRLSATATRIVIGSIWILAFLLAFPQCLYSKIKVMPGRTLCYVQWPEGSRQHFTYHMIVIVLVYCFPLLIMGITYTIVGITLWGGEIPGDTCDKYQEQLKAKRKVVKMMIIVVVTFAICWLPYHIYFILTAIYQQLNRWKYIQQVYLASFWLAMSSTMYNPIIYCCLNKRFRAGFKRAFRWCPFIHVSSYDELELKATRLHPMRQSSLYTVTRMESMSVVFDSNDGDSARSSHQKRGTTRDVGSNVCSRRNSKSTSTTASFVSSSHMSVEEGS

Assay [4] addresses T3, Substance-K receptor (Cavia porcellus) (UniProt Q64077).
T3 sequence (whole entry): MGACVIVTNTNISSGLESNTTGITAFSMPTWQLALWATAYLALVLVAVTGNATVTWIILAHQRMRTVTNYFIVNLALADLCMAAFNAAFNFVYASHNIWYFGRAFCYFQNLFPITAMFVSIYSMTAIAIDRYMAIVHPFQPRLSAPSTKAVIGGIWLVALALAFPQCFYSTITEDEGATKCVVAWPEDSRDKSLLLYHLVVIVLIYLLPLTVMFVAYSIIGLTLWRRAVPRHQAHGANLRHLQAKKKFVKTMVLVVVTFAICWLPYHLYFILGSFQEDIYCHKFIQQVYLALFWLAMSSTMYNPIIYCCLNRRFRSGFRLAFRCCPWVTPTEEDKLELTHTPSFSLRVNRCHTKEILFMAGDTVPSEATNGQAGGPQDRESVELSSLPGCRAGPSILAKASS

Substance-P receptor (Cavia porcellus), sequence (P30547 whole entry): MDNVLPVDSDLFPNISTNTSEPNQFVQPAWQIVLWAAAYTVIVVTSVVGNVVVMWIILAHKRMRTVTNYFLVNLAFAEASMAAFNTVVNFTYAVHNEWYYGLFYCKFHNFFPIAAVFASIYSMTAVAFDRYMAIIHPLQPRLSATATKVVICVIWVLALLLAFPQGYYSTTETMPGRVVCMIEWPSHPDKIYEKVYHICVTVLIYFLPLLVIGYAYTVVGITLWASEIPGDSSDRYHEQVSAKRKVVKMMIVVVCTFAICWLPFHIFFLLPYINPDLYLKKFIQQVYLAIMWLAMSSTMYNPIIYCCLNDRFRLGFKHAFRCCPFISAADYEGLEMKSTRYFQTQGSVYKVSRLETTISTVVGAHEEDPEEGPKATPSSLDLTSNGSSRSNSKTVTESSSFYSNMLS

A word on the Ki: it is the equilibrium dissociation constant of an inhibitor or competing ligand from its target. The low end stands for tighter binding, the high end for weaker binding. For orientation: pKb means −log10 of the Kb, conventionally taken in molar units. Turning to `O=C1CCC(=O)N[C@@H](Cc2c[nH]c3ccccc23)C(=O)N[C@@H](Cc2ccccc2)C(=O)N[C@H](Cc2ccc(Cl)c(Cl)c2)CN1`, the Ki at Substance-K receptor was 0.1 nM. In assay [1], this compound gave a pKb of 8.1.
Compound `O=C1CCC(=O)N[C@H](Cc2ccccc2)CNC(=O)[C@H](Cc2ccccc2)NC(=O)C(Cc2c[nH]c3ccccc23)N1` (single isomer, unassigned) had a Ki on Substance-K receptor of 1260 nM. In assay [1], this compound showed a pKb of 5.4.
The compound `O=C1CCC(=O)N[C@@H](Cc2c[nH]c3ccccc23)C(=O)N[C@@H](Cc2ccccc2)C(=O)N[C@H](CC2CCCCC2)CN1` had a Ki on Substance-K receptor of 316 nM. For the same compound, the pKb in assay [1] was determined as 6.5.
`CC(=O)N[C@@H]1[C@@H](O)[C@H](O)[C@@H](CO)O[C@H]1NC(=O)C[C@@H]1NC(=O)[C@H](CC(C)C)NC(=O)[C@@H]2CNC(=O)C[C@H](NC1=O)C(=O)N[C@@H](Cc1c[nH]c3ccccc13)C(=O)N[C@@H](Cc1ccccc1)C(=O)N2` (cyclo(D(NH(β-GlcNAc))DWF[Dap]L); lactam 2-5) gave a Ki on Substance-K receptor of 2.51 nM.
`O=C1CCC(=O)N[C@@H](Cc2c[nH]c3ccccc23)C(=O)N[C@@H](Cc2ccccc2)C(=O)NCCN1` had a Ki at Substance-K receptor of 1260 nM. Besides, the pKb in assay [1] was found to be 6.3.
Consider `O=C1CCC(=O)N[C@@H](Cc2c[nH]c3ccccc23)C(=O)N[C@@H](Cc2ccccc2)C(=O)NC(Cc2ccccc2)CN1` (some centres not stated), for which affinity on Substance-K receptor was put at a Ki of 1260 nM.
The compound `O=C1CC(Cc2ccccc2)C(=O)NCCNC(=O)[C@H](Cc2ccccc2)NC(=O)[C@H](Cc2c[nH]c3ccccc23)N1` (mixture of isomers) showed a Ki at Substance-K receptor of 794 nM. This compound also displayed a pKb in assay [1] of 6.1.
As for `O=C1CC(Cc2ccccc2)C(=O)N[C@@H](Cc2c[nH]c3ccccc23)C(=O)N[C@@H](Cc2ccccc2)C(=O)NCCN1` (mixture of isomers), the affinity on Substance-K receptor corresponds to a Ki of 631 nM. The pKb in assay [1] is 5.7.
For `O=C1CCC(=O)N[C@@H](Cc2c[nH]c3ccccc23)C(=O)N[C@@H](Cc2ccccc2)C(=O)N[C@H](Cc2ccc(C(F)(F)F)cc2)CN1`, affinity on Substance-K receptor was put at a Ki of 20 nM. Besides, the pKb in assay [1] worked out at 7.1.
Compound `O=C1CCC(=O)N[C@@H](Cc2c[nH]c3ccccc23)C(=O)N[C@@H](Cc2ccccc2)C(=O)N[C@H](Cc2ccc3ccccc3c2)CN1` gave a Ki on Substance-K receptor of 7.94 nM. This compound also yielded a pKb in assay [1] of 7.
Consider `O=C1CCC(=O)N[C@@H](Cc2c[nH]c3ccccc23)C(=O)N[C@@H](Cc2ccccc2)C(=O)N[C@H](CCc2ccccc2)CN1`, for which the Ki at Substance-K receptor was 10 nM. The pKb in assay [1] worked out at 6.5.
For the compound `COc1ccc(CC2CNC(=O)CCC(=O)N[C@@H](Cc3c[nH]c4ccccc34)C(=O)N[C@@H](Cc3ccccc3)C(=O)N2)cc1` (some centres not stated), on Substance-K receptor, the Ki is 10 nM. The same compound gave a pKb in assay [1] of 7.1.
`O=C1CCC(=O)N[C@@H](Cc2c[nH]c3ccccc23)C(=O)N[C@@H](Cc2ccccc2)C(=O)NC[C@H](Cc2ccccc2)N1` showed a Ki on Substance-K receptor of 1260 nM. Besides, the pKb in assay [1] was 5.5.
Usually pKB stands for the negative decadic logarithm of the KB, by convention in mol/L. On Substance-K receptor, `O=C1CCC(=O)NC(Cc2c[nH]c3ccccc23)C(=O)N[C@@H](Cc2ccccc2)C(=O)N[C@H](Cc2ccccc2)CN1` (single isomer, unassigned) showed a Ki of 2 nM. For the same compound, the pKB in assay [2] is 5.7; in assay [3] it was 6.1; in assay [4] it was 7.8.
`CSCC[C@@H]1NC(=O)[C@H](CC(C)C)NC(=O)[C@@H]2CNC(=O)C[C@H](NC1=O)C(=O)N[C@@H](Cc1c[nH]c3ccccc13)C(=O)N[C@@H](Cc1ccccc1)C(=O)N2` (cyclo(DWF[Dap]LM); lactam 1-4) showed a Ki at Substance-K receptor of 0.631 nM. Also, in assay [1], the pKb was determined as 8.1.
On the same counts, the results for `O=C1CCC(=O)N[C@@H](Cc2c[nH]c3ccccc23)C(=O)N[C@@H](Cc2ccccc2)C(=O)N[C@H](Cc2ccc(F)c(F)c2)CN1` are 1.58 nM and 7.8.
